Source: PubChem (several laboratories)
Compounds with a hit are over-represented: about 2.1% of the library has one in this group of screens.
NOD2-RIPK2 inh = NOD2-RIPK2 binding disruptors in cells, primary screen, fluorescence, CHO cells, BLA complementation; Receptor-interacting serine/threonine-protein kinase 2 (Homo sapiens), O43353; CCF4 ratio; inhibition, % at 4.98 µM; 360,000 tested, 0.38% active; in the data active means inhibition above about 21%
TLR4-MyD88 BLA = inhibitors of TLR4-MyD88 association in cells, primary screen, cell-based, HeLa CL3-4, BLA complementation, FRET ratio | Toll-like receptor 4 (Homo sapiens) + Myeloid differentiation primary response protein … | HeLa CL3-4 TLR4/MyD88 BLA complementation | inhibition, % at 8.4 µM | 200,000 tested, 0.18% active | AID 861, 2007; in the data active means inhibition above about 25%
Target sequence (O00206 whole entry, looked up): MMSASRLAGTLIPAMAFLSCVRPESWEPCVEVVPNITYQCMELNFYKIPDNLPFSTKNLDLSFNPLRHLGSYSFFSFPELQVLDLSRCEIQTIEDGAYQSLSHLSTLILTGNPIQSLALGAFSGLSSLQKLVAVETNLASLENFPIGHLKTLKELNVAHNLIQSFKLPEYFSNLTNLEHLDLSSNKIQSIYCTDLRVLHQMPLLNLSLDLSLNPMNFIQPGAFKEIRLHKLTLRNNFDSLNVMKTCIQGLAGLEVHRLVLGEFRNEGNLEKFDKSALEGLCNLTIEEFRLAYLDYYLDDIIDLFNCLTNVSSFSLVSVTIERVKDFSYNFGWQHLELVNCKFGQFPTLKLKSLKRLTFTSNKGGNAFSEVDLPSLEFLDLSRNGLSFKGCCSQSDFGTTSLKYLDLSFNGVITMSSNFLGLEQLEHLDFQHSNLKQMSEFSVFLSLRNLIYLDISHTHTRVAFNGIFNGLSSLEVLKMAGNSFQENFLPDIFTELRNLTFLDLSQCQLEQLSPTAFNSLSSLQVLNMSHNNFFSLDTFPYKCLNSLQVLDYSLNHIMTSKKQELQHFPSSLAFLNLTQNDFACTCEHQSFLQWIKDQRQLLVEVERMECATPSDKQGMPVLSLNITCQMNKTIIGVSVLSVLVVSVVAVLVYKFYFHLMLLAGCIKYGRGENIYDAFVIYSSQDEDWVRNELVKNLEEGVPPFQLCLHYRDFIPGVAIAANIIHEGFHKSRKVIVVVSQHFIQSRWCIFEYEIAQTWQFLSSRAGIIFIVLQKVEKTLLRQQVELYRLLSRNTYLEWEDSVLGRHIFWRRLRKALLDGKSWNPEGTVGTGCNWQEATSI
Target sequence (Q99836 whole entry, looked up): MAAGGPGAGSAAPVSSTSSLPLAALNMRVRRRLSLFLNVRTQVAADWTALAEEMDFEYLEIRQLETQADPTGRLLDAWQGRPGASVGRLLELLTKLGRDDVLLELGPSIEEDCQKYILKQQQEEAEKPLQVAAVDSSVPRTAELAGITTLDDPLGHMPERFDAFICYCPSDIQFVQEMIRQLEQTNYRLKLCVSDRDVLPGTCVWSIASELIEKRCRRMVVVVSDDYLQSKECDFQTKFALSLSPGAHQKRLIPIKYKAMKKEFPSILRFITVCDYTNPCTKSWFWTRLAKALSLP
MC4R antagonist = MC4R antagonists of cAMP signaling, primary screen, cell-based, TR-FRET, antagonist arm of biased-ligand search | AID 540295, 2011 | 360,000 tested, 0.48% active | MC4R-expressing cells, MTII-stimulated cAMP, LANCE TR-FRET | Melanocortin receptor 4 (Homo sapiens), P32245 | inhibition, % at 6.5 µM;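 active means inhibition above its plate's cutoff, the mean of tested wells on that plate plus 3 SD, cut at about 29% in these data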
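Test system: U2OS cells stably expressing human melanocortin 4 receptor (MC4R); also added: Melanotan II challenge; compound: 6.5 µM single dose; timing: 30-min compound preincubation, 1-h Melanotan II challenge, 1-h detection, room temperature; signal: Eu-cAMP/anti-cAMP TR-FRET, emission 671 nm; repeats: one well per compound, no replicates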
MIN6 prolif = inducers of MIN6 beta-cell proliferation, primary screen, ATP luminescence, uHTS | MIN6 cells proliferation, ATPlite luminescence, 48 h; cells starved in 0.2% serum; 100% = growth in 10% serum | proliferation, % at 10 µM | 330,000 tested, 0.29% active | AID 2380, 2010;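 active means compounds whose signal lies at least 3.5 SD above the mean of all wells on their plate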
TLR9-MyD88 block = inhibitors of TLR9-MyD88 association in cells, primary screen, cell-based, CHO, BLA complementation, fluorescence; Toll-like receptor 9 (Homo sapiens) + Myeloid differentiation primary response protein …; CCF4 FRET ratio; inhibition, % at 4.98 µM; 340,000 tested, 0.21% active;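 active means inhibition above the mean over all tested compounds plus 3 SD, cut at about 21% in these data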
MC4R ag barr = MC4R agonists recruiting beta-arrestin, primary screen, cell-based, luminescence, agonist arm of biased-ligand search; 360,000 tested, 0.98% active; activation, % at 8.9 µM; U2OS MC4R beta-arrestin complementation; percent of melanotan II response, DMSO zero; AID 540308, 2011;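 active means activation above a per-plate cutoff, the mean activation of sample wells on that plate plus 3 SD, cut at about 8% in these data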
MC4R barr conf = MC4R beta-arrestin agonists, retest, confirmation, cell-based, luminescence, U2OS | shares compounds with MC4R ag barr | U2OS MC4R beta-arrestin recruitment; scaled DMSO 0%, Melanotan II 100% | activation, % at 8.9 µM | 2,400 tested, 31% active | AID 602192, 2012;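 active means mean activation across replicates above the hit cutoff set in the earlier primary screen, cut at about 8% in these data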
MOR-DOR barr ag = agonists of MOR-DOR heterodimerization, counter-screen for MC4R biased agonist project, cell-based, luminescence | shares compounds with MC4R ag barr | activation, % at 9.2 µM | U2OS PathHunter beta-arrestin, beta-gal luminescence; percent of deltorphin B response, DMSO zero | 2,400 tested, 5.8% active;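 active means mean activation across replicates exceeds the hit threshold derived in the earlier primary screen, cut at about 18% in these data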
Each line names hits and unclear results; the compound was inactive in the other large screens (follow-up assays come after a bar, where shown).

CCc1ccc(O)c(N=Cc2cccc(C)c2O)c1	none
CCOc1ccc2nc(NC(=O)c3cccc(-c4cc5ccccc5oc4=O)c3)sc2c1	MC4R ag barr 24 (no result: MIN6 prolif) | MC4R barr conf 13 | MOR-DOR barr ag inactive
CCN1C(=O)[C@@H]2[C@@H](c3ccc(-c4ccc(C(C)=O)cc4)cc3)N3CCCC[C@@]3(C(=O)OC)[C@@H]2C1=O	none (no result: TLR4-MyD88 BLA)
CC(=O)c1c(C)[nH]c(C(=O)OCC(=O)NCCc2ccc(F)cc2)c1C	none
COC(=O)c1c(C)[nH]c(C(=O)CC#N)c1C	none
Cc1cccc(C)c1OCc1nnc(NC(=O)CSc2ccc(Cl)cc2)s1	none
O=C1Nc2ccccc2/C1=C/c1cnc(-c2ccccc2)[nH]1	MC4R ag barr 20.4 (no result: TLR4-MyD88 BLA) | MC4R barr conf 24.9 | MOR-DOR barr ag inactive
Cc1ccccc1N1CCN(S(=O)(=O)c2nnc(NC(=O)CC(C)C)s2)CC1	MC4R ag barr 12.9 (no result: TLR4-MyD88 BLA) | MC4R barr conf inactive | MOR-DOR barr ag inactive
CC(=O)c1ccc(OCC(=O)OCC(=O)NCc2ccco2)cc1	none (no result: TLR4-MyD88 BLA)
Cc1ccc2sc(N(CCCN(C)C)C(=O)CN3C(=O)c4ccccc4C3=O)nc2c1C	MC4R ag barr 18 | MC4R barr conf 19 | MOR-DOR barr ag inactive
CCN(CC(=O)Nc1c(F)cccc1F)C(=O)C1CC1C (configuration not stated)	none (no result: TLR4-MyD88 BLA)
COc1ccc2c(c1)CCc1c(C(=O)Nc3ccn(Cc4ccc(C)cc4)n3)noc1-2	MC4R ag barr 30 | MC4R barr conf 37 | MOR-DOR barr ag inactive
CC(=O)Nc1ccc(S(=O)(=O)Nc2cc(C)c(-n3nc4ccccc4n3)cc2O)cc1	MC4R ag barr 11 | MC4R barr conf inactive | MOR-DOR barr ag inactive
CCOc1ccc(C2C=C(c3ccc(C)cc3)Nc3ncnn32)cc1 (configuration not stated)	none (no result: NOD2-RIPK2 inh, MC4R antagonist, TLR9-MyD88 block, MC4R ag barr)
C#CCOCCOCCOCCNc1nc(N2CCOCC2)nc(N2CCN(C(=O)[C@H](C)n3cc(CCC(=O)O)nn3)CC2)n1	none (no result: TLR4-MyD88 BLA, MIN6 prolif)
Cc1ccc(NC(=S)NC(=O)c2ccc(-c3ccc(Cl)cc3)o2)c(O)c1	MC4R ag barr 16 | MC4R barr conf 21 | MOR-DOR barr ag inactive
CCN(c1ccccc1)S(=O)(=O)c1ccc(OC)c(NC(=O)CCc2nc3ccccc3c(=O)[nH]2)c1	none (no result: TLR4-MyD88 BLA)
COc1cc(C(=O)C(=O)N2CCC(Cc3ccccc3)CC2)cc2ccccc12	none (no result: TLR4-MyD88 BLA, MC4R antagonist, MIN6 prolif, TLR9-MyD88 block, MC4R ag barr)
CC1CN(C(=O)CCNC(=O)c2ccc(Br)cc2)CC(C)O1 (configuration not stated)	none (no result: TLR4-MyD88 BLA)
COc1ccc(NC(=S)NCc2ccc3c(c2)OCO3)cc1	none
O=C(COc1cc(Cl)c(Cl)cc1Cl)Nc1cccc(O)c1	MC4R ag barr 19.6 (no result: TLR4-MyD88 BLA) | MC4R barr conf inactive | MOR-DOR barr ag inactive
COc1ccc(N(C(=O)c2ccco2)C(C(=O)NC2CCCC2)c2cccs2)c(OC)c1 (configuration not stated)	none (no result: TLR4-MyD88 BLA)
Cc1ccc(C)c(N2CCN(CCCNC(=O)Cn3cccc3C(=O)c3ccccc3C)CC2)c1	MC4R ag barr 12 | MC4R barr conf 14 | MOR-DOR barr ag inactive
COC(=O)c1c(C)[nH]c(C(=O)OCc2ccc(F)cc2)c1C	MC4R ag barr 11.9 | MC4R barr conf inactive | MOR-DOR barr ag inactive
CCOc1cc(NC(=O)c2cccs2)c(OCC)cc1NC(=O)c1ccco1	MC4R ag barr 12 | MC4R barr conf 17 | MOR-DOR barr ag inactive
CCN(Cc1ccccc1)C(=O)c1oc2ccc(S(=O)(=O)N3CCOCC3)cc2c1C	none (no result: TLR4-MyD88 BLA)
COc1ccc(/C=N/Nc2ccc(C(F)(F)F)cc2[N+](=O)[O-])cc1O	MC4R ag barr 20 | MC4R barr conf inactive | MOR-DOR barr ag inactive
COc1ccc(CCN2C(=O)c3ccncc3C2=O)cc1OC	MC4R ag barr 14 | MC4R barr conf inactive | MOR-DOR barr ag inactive
COc1ccc(CC(=O)Nc2ccc(-c3cn4cccc(C)c4n3)cc2)cc1OC	none
N#C/C(=C\c1ccc(Sc2ccccc2)o1)c1nc2ccccc2[nH]1	MC4R ag barr 12 | MC4R barr conf inactive | MOR-DOR barr ag inactive
O=C(Cc1cccc2ccccc12)NN=Cc1ccc2c(c1)CCC2	MC4R ag barr 13 (no result: TLR4-MyD88 BLA, MIN6 prolif) | MC4R barr conf inactive | MOR-DOR barr ag inactive
c1ccc(-c2nc(-c3cccs3)[nH]c2-c2ccccc2)cc1	MC4R ag barr 9.6 | MC4R barr conf inactive | MOR-DOR barr ag inactive
O=C(Nc1cccc(C(=O)N2CCN(c3ccc(F)cc3)CC2)c1)c1ccccc1	none
CN(C)CCCN(C(=O)c1cc2cc([N+](=O)[O-])ccc2s1)c1nc2cc3c(cc2s1)OCCO3	MC4R ag barr 35 (no result: TLR4-MyD88 BLA) | MC4R barr conf 25 | MOR-DOR barr ag inactive
Cc1cccc(N2CCN(c3ccc4cc(S(=O)(=O)N5CCCCC5)ccc4n3)CC2)c1C	none (no result: TLR4-MyD88 BLA)
O=C(Nc1cccc2ccccc12)c1ccccc1NS(=O)(=O)c1cccc2cccnc12	none
N/C(=N\c1nc2ccccc2o1)NC(=O)c1cccc(Br)c1	none (no result: TLR4-MyD88 BLA, TLR9-MyD88 block)
CC(C)c1ccc(/C=N/n2nnnc2Nc2ccccc2)cc1	MC4R ag barr 11 | MC4R barr conf 15 | MOR-DOR barr ag inactive
CCc1nonc1NC(=O)c1oc2cc(C)c(C)cc2c1C	MC4R ag barr 11.8 (no result: TLR4-MyD88 BLA) | MC4R barr conf inactive | MOR-DOR barr ag inactive
CCCOc1ccc(C(=O)Nc2nc(C)c(Cc3ccc4c(c3)OCO4)s2)cc1	MC4R ag barr 47 | MC4R barr conf 13 | MOR-DOR barr ag inactive
O=C(Nc1ccc2nn(-c3ccccc3)nc2c1)c1ccc(Br)o1	MC4R ag barr 13 | MC4R barr conf 17 | MOR-DOR barr ag inactive
CC(=O)c1cccc(NS(=O)(=O)c2ccc(N/C=C/C(=O)c3ccc(F)cc3)cc2)c1	none
CCN=C1SC(CC(=O)Nc2sc3c(c2C#N)CCCC3)C(=O)N1CC (configuration not stated)	MC4R ag barr 12 | MC4R barr conf inactive | MOR-DOR barr ag inactive
Cc1ccc(-c2nn(-c3ccccc3)cc2/C=C/C(=O)Nc2nccs2)cc1	MC4R ag barr 19 | MC4R barr conf inactive | MOR-DOR barr ag inactive
O=C(CCC(=O)Nc1cccnc1)Nc1cccnc1	none (no result: TLR4-MyD88 BLA)
